In ChEMBL document CHEMBL1124186, “Synthesis and evaluation of tylosin-related macrolides modified at the aldehyde function: a new series of orally effective antibiotics” (1988):
Converted amounts (≈) assume the structure as drawn.

How the values were obtained:
[1] = tested on: Haemophilus influenzae; test: In vitro antimicrobial activity against Haemophilus influenzae.; type: functional
[2] = tested on: Prevotella melaninogenica; test: In vitro antimicrobial activity against anaerobic bacteria bacteroides melaninogenicus 1856,; type: functional
[3] = tested on: Streptococcus; test: In vitro antimicrobial activity against aerobic bacteria Streptococcus D 2041; type: functional
[4] = tested on: Staphylococcus epidermidis; test: In vitro antimicrobial activity against Staphylococcus epidermidis EPI1; type: functional
[5] = tested on: Mus musculus; test: Peripheral plasma levels in mice after oral administration of 100 mg/kg dose for 2 hr; type: functional, organism-based; set-up: dose 100 mg/kg
Outline: (§1)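 Mice were given the compound orally and sampled for peripheral plasma at each time point. Plasma was assayed microbiologically against Micrococcus luteus seeded in Antibiotic Medium 1. Inhibition zone sizes were read, and concentrations were calculated from each compound's own standard curve. Each value is the mean of five mice per time point.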

[6] = tested on: Staphylococcus aureus; test: In vitro antimicrobial activity against aerobic bacteria Staphylococcus aureus V135; type: functional
[7] = tested on: Haemophilus influenzae; test: In vitro antimicrobial activity against aerobic bacteria Haemophilus influenzae 465; type: functional
[8] = tested on: Staphylococcus aureus; test: In vitro antimicrobial activity against Staphylococcus aureus X1; type: functional
[9] = tested on: Mus musculus; test: Peripheral plasma levels in mice after oral administration of 50 mg/kg dose for 2 hr; type: functional, organism-based; set-up: dose 50 mg/kg; outline: as §1
[10] = tested on: Rattus norvegicus; test: Peripheral plasma levels in rats after oral administration of 100 mg/kg dose for 0.25 hr; type: functional, organism-based; set-up: dose 100 mg/kg
Outline: (§2)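 Rats received 100 mg/kg orally and were sampled for peripheral plasma. Concentrations were measured by Micrococcus luteus agar-diffusion microbiological assay in Antibiotic Medium 1, with zone sizes converted using the standard curve for the appropriate compound. Each value is the average of three rats per time point.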

[11] = tested on: Bacteroides fragilis; test: In vitro antimicrobial activity against anaerobic bacteria bacteroides fragilis 1936B,; type: functional
[12] = tested on: Collinsella aerofaciens; test: In vitro antimicrobial activity against anaerobic bacteria eubacterium aerofaciens 1235; type: functional
[13] = tested on: Cutibacterium acnes; test: In vitro antimicrobial activity against anaerobic bacteria propionibacterium acnes 79; type: functional
[14] = tested on: Staphylococcus aureus; test: In vitro antimicrobial activity against aerobic bacteria Staphylococcus aureus 513E; type: functional
[15] = tested on: Clostridium perfringens; test: In vitro antimicrobial activity against anaerobic bacteria clostridium perfringens 81,; type: functional
[16] = tested on: Rattus norvegicus; test: Peripheral plasma levels in rats after oral administration of 100 mg/kg dose for 0.5 hr; type: functional, organism-based; set-up: dose 100 mg/kg; outline: as §2
[17] = tested on: Staphylococcus aureus; test: In vivo activity against experimental infections in mice Staphylococcus aureus X1 when administered orally; type: functional; conditions: po
[18] = tested on: Staphylococcus aureus; test: In vivo activity against experimental infections in mice Staphylococcus aureus X1 when administered sc; type: functional
[19] = tested on: Prevotella melaninogenica; test: In vitro antimicrobial activity against anaerobic bacteria bacteroides melaninogenicus 2736; type: functional
[20] = tested on: Streptococcus viridans; test: In vitro antimicrobial activity against aerobic bacteria Streptococcus viridans 9943; type: functional
[21] = tested on: Streptococcus; test: In vitro antimicrobial activity against aerobic bacteria Streptococcus G Kruder; type: functional; conditions: Streptococcus; read-out: MIC
[22] = tested on: Rattus norvegicus; test: Peripheral plasma levels in rats after oral administration of 100 mg/kg dose for 1 hr; type: functional, organism-based; set-up: dose 100 mg/kg; outline: as §2
[23] = tested on: Mus musculus; test: Peripheral plasma levels in mice after oral administration of 100 mg/kg dose for 0.5 hr; type: functional, organism-based; set-up: dose 100 mg/kg; outline: as §1
[24] = tested on: Streptococcus; test: In vitro antimicrobial activity against aerobic bacteria Streptococcus B 14; type: functional
[25] = tested on: Haemophilus influenzae; test: In vitro antimicrobial activity against aerobic bacteria Haemophilus influenzae 76; type: functional
[26] = tested on: Peptostreptococcus anaerobius; test: In vitro antimicrobial activity against anaerobic bacteria eubacterium peptostreptococcus anaerobius 1428,; type: functional
[27] = tested on: Clostridium septicum; test: In vitro antimicrobial activity against anaerobic bacteria clostridium septicum 1128; type: functional
[28] = tested on: Streptococcus pneumoniae; test: In vitro antimicrobial activity against aerobic bacteria Streptococcus pneumoniae B1-438; type: functional, streptococcus pneum
[29] = tested on: Mus musculus; test: Peripheral plasma levels in mice after oral administration of 100 mg/kg dose for 4 hr; type: functional, organism-based; set-up: dose 100 mg/kg; outline: as §1
[30] = tested on: Fusobacterium; test: In vitro antimicrobial activity against anaerobic bacteria fusobacterium symbiosum 1470; type: functional
[31] = tested on: Streptococcus pneumoniae; test: In vitro antimicrobial activity against Streptococcus pneumoniae; type: functional
[32] = tested on: Streptococcus pyogenes; test: In vivo effective dose against experimental infections in rodent caused by Streptococcus pyogenes C203 when administered sc; type: functional
[33] = tested on: Streptococcus sanguinis; test: In vitro antimicrobial activity against aerobic bacteria Streptococcus sanguis MX132; type: functional
[34] = tested on: Staphylococcus aureus; test: In vitro antimicrobial activity against aerobic bacteria Staphylococcus aureus V41; type: functional
[35] = tested on: Staphylococcus aureus; test: In vitro antimicrobial activity against aerobic bacteria Staphylococcus aureus V140,; type: functional
[36] = tested on: Bacteroides thetaiotaomicron; test: In vitro antimicrobial activity against anaerobic bacteria bacteroides thetaiotaomicron 1438; type: functional
[37] = tested on: Streptococcus pyogenes; test: In vivo effective dose against experimental infections in rodent caused by Streptococcus pyogenes C203 when administered orally; type: functional; conditions: po
[38] = tested on: Clostridioides difficile; test: In vitro antimicrobial activity against anaerobic bacteria Clostridium difficile 2994; type: functional
[39] = tested on: Anaerococcus prevotii; test: In vitro antimicrobial activity against anaerobic bacteria peptococcus prevoti 1281; type: functional
[40] = tested on: Streptococcus; test: In vitro antimicrobial activity against aerobic bacteria Streptococcus B 5; type: functional
[41] = tested on: Streptococcus; test: In vitro antimicrobial activity against aerobic bacteria Streptococcus D 9960; type: functional
[42] = tested on: Mus musculus; test: Peripheral plasma levels in mice after oral administration of 100 mg/kg dose for 0.25 hr; type: functional, organism-based; set-up: dose 100 mg/kg; outline: as §1
[43] = tested on: Fusobacterium necrophorum; test: In vitro antimicrobial activity against anaerobic bacteria usobacterium necrophorum 6054A; type: functional
[44] = tested on: Haemophilus parainfluenzae; test: In vitro antimicrobial activity against aerobic bacteria Haemophilus parainfluenzae 9796; type: functional
[45] = tested on: Chlamydia trachomatis; test: In vitro antimicrobial activity against chlamydia trachomatis.; type: functional
[46] = tested on: Phocaeicola vulgatus; test: In vitro antimicrobial activity against anaerobic bacteria bacteroides vulgatus 1211; type: functional
[47] = tested on: Streptococcus; test: In vitro antimicrobial activity against aerobic bacteria Streptococcus C 24; type: functional
[48] = tested on: Bacteroides fragilis; test: In vitro antimicrobial activity against anaerobic bacteria bacteroides fragilis 111; type: functional
[49] = tested on: Haemophilus influenzae; test: In vitro antimicrobial activity against aerobic bacteria Haemophilus influenzae MX366,; type: functional
[50] = tested on: Mus musculus; test: Peripheral plasma levels in mice after oral administration of 100 mg/kg dose for 1 hr; type: functional, organism-based; set-up: dose 100 mg/kg; outline: as §1
[51] = tested on: Mus musculus; test: Peripheral plasma levels in mice after oral administration of 50 mg/kg dose for 0.25 hr; type: functional, organism-based; set-up: dose 50 mg/kg; outline: as §1
[52] = tested on: Streptococcus pneumoniae; test: In vivo activity against experimental infections in mice Streptococcus pneumoniae park when administered sc; type: functional
[53] = tested on: Enterococcus faecium; test: In vitro antimicrobial activity against Streptococcus faecium X66; type: functional, streptococcus fae-cium
[54] = tested on: Eikenella corrodens; test: In vitro antimicrobial activity against anaerobic bacteria bacteroides corrodens 1874; type: functional
[55] = tested on: Streptococcus pyogenes; test: In vitro antimicrobial activity against Streptococcus pyogenes C203; type: functional
[56] = In vitro antimicrobial activity against anaerobic bacteria peptostreptococcus intermedius 1264; type: functional
[57] = tested on: Staphylococcus aureus; test: In vitro antimicrobial activity against aerobic bacteria Staphylococcus aureus X400; type: functional
[58] = tested on: Streptococcus pneumoniae; test: In vivo activity against experimental infections in mice Streptococcus pneumoniae park when administered orally; type: functional; conditions: po
[59] = tested on: Bacteroides fragilis; test: In vitro antimicrobial activity against anaerobic bacteria bacteroides fragilis 1877; type: functional
[60] = tested on: Staphylococcus epidermidis; test: In vitro antimicrobial activity against aerobic bacteria Streptococcus epi 270; type: functional
[61] = tested on: Rattus norvegicus; test: Peripheral plasma levels in rats after oral administration of 100 mg/kg dose for 4 hr; type: functional, organism-based; set-up: dose 100 mg/kg; outline: as §2
[62] = tested on: Mus musculus; test: Peripheral plasma levels in mice after oral administration of 50 mg/kg dose for 4 hr; type: functional, organism-based; set-up: dose 50 mg/kg; outline: as §1
[63] = tested on: Rattus norvegicus; test: Peripheral plasma levels in rats after oral administration of 100 mg/kg dose for 2 hr; type: functional, organism-based; set-up: dose 100 mg/kg; outline: as §2
[64] = tested on: Mus musculus; test: Peripheral plasma levels in mice after oral administration of 50 mg/kg dose for 1 hr; type: functional, organism-based; set-up: dose 50 mg/kg; outline: as §1
[65] = tested on: Streptococcus; test: In vitro antimicrobial activity against aerobic bacteria Streptococcus D 8043; type: functional
[66] = tested on: Staphylococcus epidermidis; test: In vitro antimicrobial activity against aerobic bacteria Streptococcus epi 222; type: functional
[67] = tested on: Mus musculus; test: Peripheral plasma levels in mice after oral administration of 50 mg/kg dose for 0.5 hr; type: functional, organism-based; set-up: dose 50 mg/kg; outline: as §1
[68] = tested on: Peptoniphilus asaccharolyticus; test: In vitro antimicrobial activity against anaerobic bacteria peptococcus asaccharolyticus 1302; type: functional
[69] = tested on: Streptococcus; test: In vitro antimicrobial activity against aerobic bacteria Streptococcus B 8; type: functional

CC[C@H]1OC(=O)C[C@@H](O)[C@H](C)[C@@H](O[C@@H]2O[C@H](C)[C@@H](O)[C@H](N(C)C)[C@H]2O)[C@@H](CCOc2ccccc2)C[C@@H](C)C(=O)/C=C/C(C)=C/[C@@H]1CO[C@@H]1O[C@H](C)[C@@H](O)[C@@H](OC)[C@H]1OC
MIC [1]: 32 µg/mL (≈ 37.6 µM)
MIC [2]: 1 µg/mL (≈ 1.18 µM)
MIC [3]: 8 µg/mL (≈ 9.41 µM)
MIC [4]: 0.25 µg/mL (≈ 0.294 µM)
Concentration [5]: 6.5 µg/mL
MIC [6]: 0.25 µg/mL (≈ 0.294 µM)
MIC [7]: 16 µg/mL (≈ 18.8 µM)
MIC [8]: 0.25 µg/mL (≈ 0.294 µM)
Concentration [9]: 1.2 µg/mL
Concentration [10]: 2.6 µg/mL
MIC [11]: 1 µg/mL (≈ 1.18 µM)
MIC [12]: 2 µg/mL (≈ 2.35 µM)
MIC [13]: 8 µg/mL (≈ 9.41 µM)
MIC [14]: 0.25 µg/mL (≈ 0.294 µM)
MIC [15]: < 0.5 µg/mL
Concentration [16]: 3.9 µg/mL
ED50 [17]: 17 mg/kg
ED50 [18]: 4.2 mg/kg
MIC [19]: 1 µg/mL (≈ 1.18 µM)
MIC [20]: > 128 µg/mL
MIC [21]: 32 µg/mL (≈ 37.6 µM)
Concentration [22]: 3.4 µg/mL
Concentration [23]: 11.5 µg/mL
MIC [24]: 16 µg/mL (≈ 18.8 µM)
MIC [25]: 16 µg/mL (≈ 18.8 µM)
MIC [26]: < 0.5 µg/mL
MIC [27]: < 0.5 µg/mL
MIC [28]: > 128 µg/mL
Concentration [29]: 1.2 µg/mL
MIC [30]: 1 µg/mL (≈ 1.18 µM)
MIC [31]: 1 µg/mL (≈ 1.18 µM)
ED50 [32]: 5 mg/kg
MIC [33]: 1 µg/mL (≈ 1.18 µM)
MIC [34]: 0.25 µg/mL (≈ 0.294 µM)
MIC [35]: 0.25 µg/mL (≈ 0.294 µM)
MIC [36]: 2 µg/mL (≈ 2.35 µM)
ED50 [37]: 9 mg/kg
MIC [38]: < 0.5 µg/mL
MIC [39]: 1 µg/mL (≈ 1.18 µM)
MIC [40]: 4 µg/mL (≈ 4.71 µM)
MIC [41]: 8 µg/mL (≈ 9.41 µM)
Concentration [42]: 8.9 µg/mL
MIC [43]: 8 µg/mL (≈ 9.41 µM)
MIC [44]: 32 µg/mL (≈ 37.6 µM)
MIC [45]: 0.25 µg/mL (≈ 0.294 µM)
MIC [46]: 1 µg/mL (≈ 1.18 µM)
MIC [47]: 0.25 µg/mL (≈ 0.294 µM)
MIC [48]: 1 µg/mL (≈ 1.18 µM)
MIC [49]: 16 µg/mL (≈ 18.8 µM)
Concentration [50]: 13.1 µg/mL
Concentration [51]: 3.2 µg/mL
ED50 [52]: > 20 mg/kg
MIC [53]: 8 µg/mL (≈ 9.41 µM)
MIC [54]: 1 µg/mL (≈ 1.18 µM)
MIC [55]: 0.12 µg/mL (≈ 0.141 µM)
MIC [56]: 2 µg/mL (≈ 2.35 µM)
MIC [57]: 0.25 µg/mL (≈ 0.294 µM)
ED50 [58]: > 50 mg/kg
MIC [59]: 1 µg/mL (≈ 1.18 µM)
MIC [60]: > 128 µg/mL
Concentration [61]: 5.6 µg/mL
Concentration [62]: 0.2 µg/mL
Concentration [63]: 4.8 µg/mL
Concentration [64]: 2.4 µg/mL
MIC [65]: 2 µg/mL (≈ 2.35 µM)
MIC [66]: 0.12 µg/mL (≈ 0.141 µM)
Concentration [67]: 2.7 µg/mL
MIC [68]: 1 µg/mL (≈ 1.18 µM)
MIC [69]: 8 µg/mL (≈ 9.41 µM)
